# Source: PubChem
# Most compounds without a hit are left out; they make up all but 2.5% or so of the library.
# MsrA inh – bovine MsrA inhibition; purified bovine MsrA, absorbance read-out; inhibition, % at 15.5 µM; 360,000 tested, 0.75% active; in the data active = inhibition above about 4.5%
# GalR3 antag – human GalR3 antagonism; O60755; HEK293 GalR3-CNG cAMP membrane potential fluorescence; galR3 body fused to GalR1 C-terminus; inhibition, % at 3 µM; 360,000 tested, 0.44% active; AID 651719;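 active = inhibition above the screen-wide average plus 3 SD, cut at about 13% in these data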;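 note: forskolin and galanin both at EC90 stimulate the cells; cAMP rise reported by CNG channel membrane potential dye signal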
# MsrA act – activators of bovine methionine sulfoxide reductase A; purified bovine MsrA, absorbance read-out; activation, % at 10.6 µM; AID 602163; 360,000 tested, 0.3% active; in the data active = activation above about 7.5%
# NR2E3 ag-1 – agonists of human nuclear receptor NR2E3 | Q9Y5X4 | GST-NR2E3/biotin-RetCOR TR-FRET, 1536-well | inhibition of corepressor binding, % at 4.78 µM | 320,000 tested, 0.12% active | AID 2300;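 active = percent inhibition above the cutoff of mean plus 3 SD of all tested compounds, set per screening campaign, cut at about 20% in these data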
# Target sequence (Q9Y5X4 whole entry, looked up): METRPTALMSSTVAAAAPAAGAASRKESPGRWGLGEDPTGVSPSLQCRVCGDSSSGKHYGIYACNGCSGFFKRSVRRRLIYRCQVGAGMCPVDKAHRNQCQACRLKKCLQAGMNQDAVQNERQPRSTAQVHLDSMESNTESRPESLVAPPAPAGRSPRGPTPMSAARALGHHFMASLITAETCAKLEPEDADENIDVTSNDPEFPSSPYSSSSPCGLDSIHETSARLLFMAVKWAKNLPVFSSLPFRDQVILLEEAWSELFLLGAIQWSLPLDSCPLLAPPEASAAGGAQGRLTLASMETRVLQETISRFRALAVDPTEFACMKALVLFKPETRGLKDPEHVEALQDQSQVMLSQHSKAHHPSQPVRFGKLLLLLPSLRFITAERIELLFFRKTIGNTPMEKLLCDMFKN
#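 Material: NR2E3–RetCOR corepressor complex / Incubation: Compound–protein incubation for 5 h at 4 °C / Dosing: compound at 4.8 µM, single dose / Detection: time-resolved FRET / Benchmarks: high control biotin, low control 0.6% DMSO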
# NadD inh – blocks S. aureus nicotinate mononucleotide adenylyltransferase | AID 602399 | inhibition, % at 20 µM | purified NadD enzyme, colorimetric absorbance read-out | 360,000 tested, 0.78% active; in the data active = inhibition above about 26%
# NR2E3 ag-2 – activates human NR2E3 receptor; Q9Y5X4; CHO-S Gal4-NCOR/VP16-NR2E3 two-hybrid, luciferase; 360,000 tested, 0.35% active; inhibition of corepressor binding, % at 3.98 µM;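 active = inhibition above the mean of all tested compounds plus 3 SD, cut at about 70% in these data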;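 note: higher means lower luciferase signal from less NR2E3 corepressor binding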
# NR2E3 ag conf – confirmation of human NR2E3 agonists; shares compounds with NR2E3 ag-2; CHO-S mammalian two-hybrid NR2E3-NCOR, luciferase luminescence; inhibition, % at 3.98 µM; 2,300 tested, 51% active; AID 624378;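 active = average inhibition above a cutoff equal to the mean inhibition of all tested compounds plus one SD, cut at about 70% in these data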
# GAL4-VP16 luc – GAL4-VP16 reporter inhibition in NR2E3 agonist counterscreen | 2,300 tested, 29% active | CHO-S GAL4-VP16 luciferase reporter, luminescence | shares compounds with NR2E3 ag-2 | inhibition, % at 3.98 µM | AID 624379;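 active = mean inhibition above a cutoff equal to the average over all tested compounds plus one standard deviation, cut at about 70% in these data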;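 note: luciferase from a UAS reporter driven by GAL4-VP16 transactivation; higher means less reporter light so more repression of VP16 activity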
# Hits are given with their value; 0 = inactive; - = no result shown.
SMILES,MsrA inh,GalR3 antag,MsrA act,NR2E3 ag-1,NadD inh,NR2E3 ag-2,NR2E3 ag conf,GAL4-VP16 luc
CCCNC(=O)CSCc1nc(-c2ccc(SC)cc2)oc1C,0,0,0,0,0,82,78,79
CCC(=O)c1cc(F)ccc1OCC(=O)N1CCN(c2ccc(F)cc2)CC1,0,0,0,0,0,0,-,-
COc1cccc(CNC(=O)[C@@H]2CCCN2C(=O)[C@H]2CCCCN2C(=O)c2cccc3ccccc23)c1,-,-,0,-,0,86,81,0
Cc1cccc(NC(=O)NNC(=O)c2ccc3ccccc3c2O)c1,0,0,0,-,0,0,-,-
CCOc1ccccc1NS(=O)(=O)c1ccc(-c2cnc(C3CC3)o2)cc1,0,0,0,0,0,0,0,0
Nc1nc(F)nc2c1ncn2[C@@H]1O[C@H](CO)[C@@H](O)[C@@H]1O,0,0,0,0,0,0,-,-
Cc1ccc(C)c(NC(=O)CN(C)C(=O)c2cccc(S(=O)(=O)N3CCN(Cc4ccccc4)CC3)c2)c1,0,0,0,0,0,0,0,0
O=C(NCc1cccc(C(F)(F)F)c1)c1cc(Cl)cc(Cl)c1,0,0,0,0,0,0,-,-
O=[N+]([O-])c1ccc(O)c(C2CCCCC2)c1,0,0,0,-,0,99,99,92
O=C(Nc1c(-c2ccccc2)nc2ccccn12)c1cccs1,0,0,0,0,0,0,-,-
Cc1ccc(N2C(=O)[C@@H]3[C@H](C2=O)[C@H]2C=CC=NN2[C@@H]3C(=O)Nc2ccc(Cl)cc2)cc1,0,0,0,0,0,0,-,-
CCN1CCN(C(=O)c2ccccc2N(Cc2ccccc2)S(=O)(=O)c2ccc(C)cc2)CC1,0,0,0,0,0,0,-,-
COc1ccccc1-c1ccc(NC2CCCCC2)nn1,0,0,0,0,0,0,-,-
COc1cc(NC(=O)c2ccc(C(=O)c3ccccc3)cc2)cc(OC)c1OC,0,0,0,0,0,0,-,-
Cc1cccc(NS(=O)(=O)c2ccc(C3CCCCC3)cc2)c1,0,0,0,0,0,70,93,79
CCN(CC)C(=O)c1cccc(-c2csc(C(C)(O)c3ccc(F)c(F)c3)n2)c1 (stereo unspecified),-,-,0,-,0,0,0,0
COCCN(CCOC)C(=O)COC(=O)c1cc([N+](=O)[O-])ccc1Cl,0,0,0,0,0,0,-,-
CC(=NNc1nc2ccccc2s1)c1ccncn1,0,0,0,-,0,0,0,0
Cc1cccc(C(=O)NCc2nnc(SCc3ccc(F)cc3)n2C)c1,0,0,0,0,0,0,-,-
COc1ccc(CC2(CO)CCN(C(=O)NCc3ccccc3)CC2)cc1,0,0,0,0,0,0,-,-
CCOC(=O)c1ccc(NS(=O)(=O)c2cc3c4c(c2)CCN4C(=O)CC3)cc1,0,0,0,0,0,0,0,0
CCc1cccc(CC)c1NC(=S)NCCc1c(C)[nH]c2ccc(C)cc12,0,0,0,0,0,71,0,0
CCCc1cc(=O)n2[nH]cc(-c3ccc(Cl)cc3)c2n1,0,0,0,-,0,93,98,71
Cc1ccc(NS(=O)(=O)c2ccc(C(=O)N3CCN(c4ncccn4)CC3)cc2)cc1,0,0,0,0,0,83,74,0
CC(=O)Nc1ccc(S(=O)(=O)N2CCN=C2SCc2ccc([N+](=O)[O-])cc2)cc1,0,0,0,0,0,0,79,0
SMILES,MsrA inh,GalR3 antag,MsrA act,NR2E3 ag-1,NadD inh,NR2E3 ag-2,NR2E3 ag conf,GAL4-VP16 luc
Cn1c(=O)c2c(nc(NCc3ccco3)n2C/C=C/c2ccccc2)n(C)c1=O,0,0,0,0,0,0,88,0
OCCN=Cc1c(O)[nH]c2ccccc12,0,0,0,0,0,0,-,-
O=C(Nc1ccc(C(=O)O)cc1)/C(=C\c1ccccc1)NC(=O)c1ccco1,0,0,0,0,0,0,-,-
CCCCC(=O)N/N=C/c1sccc1C,0,0,0,0,0,0,-,-
COc1cc2c(O)c3c(c(-c4ccc5c(c4)OCO5)c2cc1OC)C(=O)OC3,0,0,0,0,0,82,99,0
COc1cc2c(OC(C)=O)c3c(c(-c4ccc5c(c4)OCO5)c2cc1OC)C(=O)OC3,0,0,0,0,0,81,98,0
O=C(NCc1cccc(Cl)c1)c1cc(COc2ccc3ncccc3c2)on1,0,0,0,0,0,76,95,79
COc1ccc(NS(=O)(=O)c2ccc(-c3cnc(C4CC4)o3)cc2)cc1OC,0,0,0,0,0,104,94,85
COc1ccccc1N1CCN(C(=O)c2cc3c(C)nc4ccccc4c3o2)CC1,0,0,0,0,0,0,0,0
COc1cccc2c1C(=O)c1c(O)c3c(c(O)c1C2=O)CC(O)(C(C)=O)CC3OC1CC(N(C)C)C(O)C(C)O1 (stereo unspecified),0,0,0,-,0,88,100,0
CC(C)CCCCCCCCCCCCC(=O)NCC(=O)NC1C(C)OC(Nc2ncnc3nc[nH]c23)C(O)C1O (stereo unspecified),0,0,0,-,0,72,98,97
CCOC(=O)c1csc(N)n1,0,0,0,0,0,0,-,-
COc1ccc(CCOC(=O)c2ccc(N)c([N+](=O)[O-])c2)cc1,0,0,0,0,0,0,0,0
Cc1ccc(C)c(NC(=O)CCN2CCN(CCO)CC2)c1,0,0,0,0,0,0,-,-
Cn1c(=O)c2c(nc(NCc3ccco3)n2C)n(C)c1=O,0,0,0,0,0,0,-,-
Cc1ccc(C)c(OCC(=O)NNC(=O)C2CC2)c1,0,0,0,0,0,0,-,-
Cn1nnnc1Sc1ncnc2scc(-c3ccccc3C(F)(F)F)c12,0,0,0,0,0,0,0,0
O=[N+]([O-])c1ccc(NC(=S)NCCc2ccc(F)cc2)cc1,0,0,0,0,0,0,77,0
Cc1csc2c(N3CCN(C(=O)Nc4ccc(Cl)c(Cl)c4)CC3)ncnc12,0,0,0,0,0,81,97,84
CCCSCCCNC(=O)Cn1c(=O)c2cccn2c2ccccc21,0,0,0,0,0,0,-,-
CCn1c2ccccc2c2cc(NC(=O)c3cc(OC)cc(OC)c3)ccc21,0,0,0,0,0,0,0,0
Cc1ccc(OCCNS(=O)(=O)c2ccc(N3CCCC3=O)cc2)cc1,0,0,0,0,0,0,86,72
N#CCc1ccc(NS(=O)(=O)c2ccc(C3CCCCC3)cc2)cc1,0,0,0,0,0,76,92,72
Cc1ccc(CNC(=O)c2cc3c(C)nc4ccccc4c3o2)cc1,0,-,0,0,0,86,93,78
